How the values were obtained:
Format in all cases: nucleic-acid assay
Nucleic Acid [1] = experiment: Binding affinity to synthetic oligonucleotide ON19 at 1.0 uM at pH 7.2 by thermal denaturation study
Procedure, shortened: (§1)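 Duplex melting: complementary strands at 1.0 µM each in 20 mM sodium cacodylate, 100 mM NaCl, 10 mM MgCl₂, at the pH of the line. Annealed at 80 °C for 5 min, then cooled to 5 °C and held 30 min. UV absorbance read at 260 nm with heating at 1.0 °C/min; Tm is the maximum of the first-derivative curve.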

Nucleic Acid [2] = experiment: Binding affinity to synthetic double stranded DNA D1 at 1.5 uM at pH 6.0 by thermal denaturation study
Procedure, shortened: (§2)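 Parallel triplex melting: target duplex assembled from strands at 1.0 µM each, TFO third strand added at 1.5 µM. Buffer 20 mM sodium cacodylate, 100 mM NaCl, 10 mM MgCl₂, at the pH of the line. Samples heated to 80 °C for 5 min, cooled to 5 °C and held 30 min. Absorbance read at 260 nm while heating at 1.0 °C/min; Tm taken as the first-derivative maximum.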

Nucleic Acid [3] = experiment: Binding affinity to synthetic double stranded DNA D1 at 1.5 uM at pH 7.2 by thermal denaturation study; procedure, shortened: as §2
Nucleic Acid [4] = experiment: Binding affinity to synthetic oligonucleotide ON18 at 1.0 uM at pH 6.0 by thermal denaturation study; procedure, shortened: as §1
Nucleic Acid [5] = experiment: Binding affinity to synthetic oligonucleotide ON19 at 1.0 uM at pH 6.0 by thermal denaturation study; procedure, shortened: as §1
Nucleic Acid [6] = experiment: Binding affinity to synthetic oligonucleotide ON20 at 1.0 uM at pH 7.0 by thermal denaturation study
Procedure, shortened: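 DNA/RNA antiparallel duplex: each strand at 1.0 µM in 10 mM sodium phosphate, 140 mM NaCl, 1 mM EDTA, pH 7.0. Heated to 80 °C for 5 min, cooled to 5 °C and held 30 min. Absorbance followed at 260 nm during a 1.0 °C/min temperature ramp; Tm is the first-derivative maximum.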

Row | Tm (Nucleic Acid [1]) | Tm (Nucleic Acid [2]) | Tm (Nucleic Acid [3]) | Tm (Nucleic Acid [4]) | Tm (Nucleic Acid [5]) | Tm (Nucleic Acid [6]) | Compound
1 | 56.5 °C | 46 °C | 20.5 °C | 34 °C | 56.5 °C | 59 °C | Cc1cn([C@H]2C[C@H](OP(=O)(O)OC[C@H]3O[C@@H](n4cc(C)c(=O)[nH]c4=O)C[C@@H]3OP(=O)(O)OC[C@H]3O[C@@H](n4cc(C)c(=O)[nH]c4=O)C[C@@H]3OP(=O)(O)OC[C@H]3O[C@@H](n4ccc(N)nc4=O)C[C@@H]3OP(=O)(O)OC[C@H]3O[C@@H](n4cc(C)c(=O)[nH]c4=O)C[C@@H]3OP(=O)(O)OC[C@H]3O[C@@H](n4cc(C)c(=O)[nH]c4=O)C[C@@H]3OP(=O)(O)OC[C@H]3O[C@@H](n4cc(C)c(=O)[nH]c4=O)C[C@@H]3O[PH](O)(O)OC[C@H]3O[C@@H](n4cc(C)c(=O)[nH]c4=O)C[C@@H]3OP(=O)(O)OC[C@H]3O[C@@H](n4cc(C)c(=O)[nH]c4=O)C[C@@H]3OP(=O)(O)OC[C@H]3O[C@@H](n4cc(C)c(=O)[nH]c4=O)C[C@@H]3O)[C@@H](COP(=O)(O)O[C@H]3C[C@H](n4ccc(N)nc4=O)O[C@@H]3COP(=O)(O)O[C@H]3C[C@H](n4ccc(N)nc4=O)O[C@@H]3COP(=O)(O)O[C@H]3C[C@H](n4ccc(N)nc4=O)O[C@@H]3COP(=O)(O)O[C@H]3C[C@H](n4ccc(N)nc4=O)O[C@@H]3COP(=O)(O)O[C@H](CO)CCOc3ccc(-c4nc5c6ccccc6c6ccccc6c5[nH]4)cc3)O2)c(=O)[nH]c1=O
2 | 46 °C | 35.5 °C | 18.5 °C | 23 °C | 46 °C | 49 °C | Cc1cn([C@H]2C[C@H](OP(=O)(O)OC[C@H]3O[C@@H](n4cc(C)c(=O)[nH]c4=O)C[C@@H]3OP(=O)(O)OC[C@H]3O[C@@H](n4cc(C)c(=O)[nH]c4=O)C[C@@H]3O[PH](O)(O)OC[C@H]3O[C@@H](n4cc(C)c(=O)[nH]c4=O)C[C@@H]3OP(=O)(O)OC[C@H]3O[C@@H](n4cc(C)c(=O)[nH]c4=O)C[C@@H]3OP(=O)(O)OC[C@H]3O[C@@H](n4cc(C)c(=O)[nH]c4=O)C[C@@H]3O)[C@@H](COC[C@@H](CCOc3ccc(-c4nc5c6ccccc6c6ccccc6c5[nH]4)c4ccccc34)OP(=O)(O)O[C@H]3C[C@H](n4ccc(N)nc4=O)O[C@@H]3COP(=O)(O)O[C@H]3C[C@H](n4cc(C)c(=O)[nH]c4=O)O[C@@H]3COP(=O)(O)O[C@H]3C[C@H](n4cc(C)c(=O)[nH]c4=O)O[C@@H]3COP(=O)(O)O[C@H]3C[C@H](n4cc(C)c(=O)[nH]c4=O)O[C@@H]3COP(=O)(O)O[C@H]3C[C@H](n4ccc(N)nc4=O)O[C@@H]3COP(=O)(O)O[C@H]3C[C@H](n4ccc(N)nc4=O)O[C@@H]3COP(=O)(O)O[C@H]3C[C@H](n4ccc(N)nc4=O)O[C@@H]3COP(=O)(O)O[C@H]3C[C@H](n4ccc(N)nc4=O)O[C@@H]3CO)O2)c(=O)[nH]c1=O
3 | 52 °C | 44.5 °C | 20.5 °C | 36 °C | 53 °C |  | Cc1cn([C@H]2C[C@H](OP(=O)(O)OC[C@H]3O[C@@H](n4cc(C)c(=O)[nH]c4=O)C[C@@H]3OP(=O)(O)OC[C@H]3O[C@@H](n4cc(C)c(=O)[nH]c4=O)C[C@@H]3OP(=O)(O)OC[C@H]3O[C@@H](n4ccc(N)nc4=O)C[C@@H]3OP(=O)(O)OC[C@H]3O[C@@H](n4cc(C)c(=O)[nH]c4=O)C[C@@H]3OP(=O)(O)OC[C@H]3O[C@@H](n4cc(C)c(=O)[nH]c4=O)C[C@@H]3OP(=O)(O)OC[C@H]3O[C@@H](n4cc(C)c(=O)[nH]c4=O)C[C@@H]3O[PH](O)(O)OC[C@H]3O[C@@H](n4cc(C)c(=O)[nH]c4=O)C[C@@H]3OP(=O)(O)OC[C@H]3O[C@@H](n4cc(C)c(=O)[nH]c4=O)C[C@@H]3OP(=O)(O)OC[C@H]3O[C@@H](n4cc(C)c(=O)[nH]c4=O)C[C@@H]3O)[C@@H](COP(=O)(O)O[C@H]3C[C@H](n4ccc(N)nc4=O)O[C@@H]3COP(=O)(O)O[C@H]3C[C@H](n4ccc(N)nc4=O)O[C@@H]3COP(=O)(O)O[C@H]3C[C@H](n4ccc(N)nc4=O)O[C@@H]3COP(=O)(O)O[C@H]3C[C@H](n4ccc(N)nc4=O)O[C@@H]3COP(=O)(O)O[C@H](CO)COCc3ccc(C#Cc4ccc5ccc6cccc7ccc4c5c67)cc3)O2)c(=O)[nH]c1=O
4 | 50.5 °C | 43.5 °C | 25 °C | 34.5 °C | 51 °C | 51 °C | Cc1cn([C@H]2C[C@H](OP(=O)(O)OC[C@H]3O[C@@H](n4cc(C)c(=O)[nH]c4=O)C[C@@H]3OP(=O)(O)OC[C@H]3O[C@@H](n4cc(C)c(=O)[nH]c4=O)C[C@@H]3O[PH](O)(O)OC[C@H]3O[C@@H](n4cc(C)c(=O)[nH]c4=O)C[C@@H]3OP(=O)(O)OC[C@H]3O[C@@H](n4cc(C)c(=O)[nH]c4=O)C[C@@H]3OP(=O)(O)OC[C@H]3O[C@@H](n4cc(C)c(=O)[nH]c4=O)C[C@@H]3O)[C@@H](COC[C@@H](CCOc3ccc(-c4nc5c6ccccc6c6ccccc6c5[nH]4)cc3)OP(=O)(O)O[C@H]3C[C@H](n4ccc(N)nc4=O)O[C@@H]3COP(=O)(O)O[C@H]3C[C@H](n4cc(C)c(=O)[nH]c4=O)O[C@@H]3COP(=O)(O)O[C@H]3C[C@H](n4cc(C)c(=O)[nH]c4=O)O[C@@H]3COP(=O)(O)O[C@H]3C[C@H](n4cc(C)c(=O)[nH]c4=O)O[C@@H]3COP(=O)(O)O[C@H]3C[C@H](n4ccc(N)nc4=O)O[C@@H]3COP(=O)(O)O[C@H]3C[C@H](n4ccc(N)nc4=O)O[C@@H]3COP(=O)(O)O[C@H]3C[C@H](n4ccc(N)nc4=O)O[C@@H]3COP(=O)(O)O[C@H]3C[C@H](n4ccc(N)nc4=O)O[C@@H]3CO)O2)c(=O)[nH]c1=O
5 |  | 13.5 °C |  |  |  |  | Cc1cn([C@H]2C[C@H](OP(=O)(O)OC[C@H]3O[C@@H](n4cc(C)c(=O)[nH]c4=O)C[C@@H]3OP(=O)(O)OC[C@H]3O[C@@H](n4cc(C)c(=O)[nH]c4=O)C[C@@H]3O[PH](O)(O)OC[C@H]3O[C@@H](n4cc(C)c(=O)[nH]c4=O)C[C@@H]3OP(=O)(O)OC[C@H]3O[C@@H](n4cc(C)c(=O)[nH]c4=O)C[C@@H]3OP(=O)(O)OC[C@H]3O[C@@H](n4cc(C)c(=O)[nH]c4=O)C[C@@H]3O)[C@@H](COC[C@@H](CCOc3ccc(-c4ncc[nH]4)c4ccccc34)OP(=O)(O)O[C@H]3C[C@H](n4ccc(N)nc4=O)O[C@@H]3COP(=O)(O)O[C@H]3C[C@H](n4cc(C)c(=O)[nH]c4=O)O[C@@H]3COP(=O)(O)O[C@H]3C[C@H](n4cc(C)c(=O)[nH]c4=O)O[C@@H]3COP(=O)(O)O[C@H]3C[C@H](n4cc(C)c(=O)[nH]c4=O)O[C@@H]3COP(=O)(O)O[C@H]3C[C@H](n4ccc(N)nc4=O)O[C@@H]3COP(=O)(O)O[C@H]3C[C@H](n4ccc(N)nc4=O)O[C@@H]3COP(=O)(O)O[C@H]3C[C@H](n4ccc(N)nc4=O)O[C@@H]3COP(=O)(O)O[C@H]3C[C@H](n4ccc(N)nc4=O)O[C@@H]3CO)O2)c(=O)[nH]c1=O
6 |  | 39.5 °C | 21.5 °C | 30 °C | 44.5 °C |  | Cc1cn([C@H]2C[C@H](OP(=O)(O)OC[C@H]3O[C@@H](n4cc(C)c(=O)[nH]c4=O)C[C@@H]3OP(=O)(O)OC[C@H]3O[C@@H](n4cc(C)c(=O)[nH]c4=O)C[C@@H]3O[PH](O)(O)OC[C@H]3O[C@@H](n4cc(C)c(=O)[nH]c4=O)C[C@@H]3OP(=O)(O)OC[C@H]3O[C@@H](n4cc(C)c(=O)[nH]c4=O)C[C@@H]3OP(=O)(O)OC[C@H]3O[C@@H](n4cc(C)c(=O)[nH]c4=O)C[C@@H]3O)[C@@H](COC[C@@H](COCc3ccc(C#Cc4ccc5ccc6cccc7ccc4c5c67)cc3)OP(=O)(O)O[C@H]3C[C@H](n4ccc(N)nc4=O)O[C@@H]3COP(=O)(O)O[C@H]3C[C@H](n4cc(C)c(=O)[nH]c4=O)O[C@@H]3COP(=O)(O)O[C@H]3C[C@H](n4cc(C)c(=O)[nH]c4=O)O[C@@H]3COP(=O)(O)O[C@H]3C[C@H](n4cc(C)c(=O)[nH]c4=O)O[C@@H]3COP(=O)(O)O[C@H]3C[C@H](n4ccc(N)nc4=O)O[C@@H]3COP(=O)(O)O[C@H]3C[C@H](n4ccc(N)nc4=O)O[C@@H]3COP(=O)(O)O[C@H]3C[C@H](n4ccc(N)nc4=O)O[C@@H]3COP(=O)(O)O[C@H]3C[C@H](n4ccc(N)nc4=O)O[C@@H]3CO)O2)c(=O)[nH]c1=O
7 | 38 °C | 56.5 °C | 43 °C | 38 °C | 41 °C |  | Cc1cn([C@H]2C[C@H](OP(=O)(O)OC[C@H]3O[C@@H](n4ccc(N)nc4=O)C[C@@H]3OP(=O)(O)OC[C@H]3O[C@@H](n4cc(C)c(=O)[nH]c4=O)C[C@@H]3OP(=O)(O)O[C@@H](COCc3ccc(C#Cc4ccc5ccc6cccc7ccc4c5c67)cc3)COC[C@H]3O[C@@H](n4cc(C)c(=O)[nH]c4=O)C[C@@H]3OP(=O)(O)OC[C@H]3O[C@@H](n4cc(C)c(=O)[nH]c4=O)C[C@@H]3O[PH](O)(O)OC[C@H]3O[C@@H](n4cc(C)c(=O)[nH]c4=O)C[C@@H]3OP(=O)(O)OC[C@H]3O[C@@H](n4cc(C)c(=O)[nH]c4=O)C[C@@H]3OP(=O)(O)OC[C@H]3O[C@@H](n4cc(C)c(=O)[nH]c4=O)C[C@@H]3O)[C@@H](COC[C@H](COCc3ccc(C#Cc4ccc5ccc6cccc7ccc4c5c67)cc3)OP(=O)(O)O[C@H]3C[C@H](n4cc(C)c(=O)[nH]c4=O)O[C@@H]3COP(=O)(O)O[C@H]3C[C@H](n4cc(C)c(=O)[nH]c4=O)O[C@@H]3COP(=O)(O)O[C@H]3C[C@H](n4ccc(N)nc4=O)O[C@@H]3COP(=O)(O)O[C@H]3C[C@H](n4ccc(N)nc4=O)O[C@@H]3COP(=O)(O)O[C@H]3C[C@H](n4ccc(N)nc4=O)O[C@@H]3COP(=O)(O)O[C@H]3C[C@H](n4ccc(N)nc4=O)O[C@@H]3CO)O2)c(=O)[nH]c1=O

From ChEMBL document CHEMBL1151702, “Using an aryl phenanthroimidazole moiety as a conjugated flexible intercalator to improve the hybridization efficiency of a triplex-forming oligonucleotide” (Bioorg Med Chem, 2008)
